Screens deposited in PubChem by several laboratories.
Mdm2 MdmX PPI: inhibitors of human Mdm2/MdmX interaction. inhibition, % at 8 µM. hit rate 3% among 330,000. O15151+Q00987. SaOS-2 split-luciferase Mdm2/MdmX complementation, luminescence;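 active means inhibition of at least 50% at 8 µM in the primary screen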
L major viab: inhibitors of Leishmania major promastigote growth | Leishmania major promastigotes, resazurin fluorescence viability | inhibition, % at 10 µM | hit rate 9% among 200,000 | AID 1063; in the data active means inhibition above about 50%;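 further: promastigotes grown with compound for 44 hours at 28 °C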
CSC inhib: cancer stem cell inhibition | AID 2717 | cancer stem cell-like cells viability, luminescence | inhibition, % at 7.5 µM | hit rate 1.1% among 300,000; in the data active means inhibition above about 75%; inconclusive means no clear call, values can overlap the other calls; tested in HMLE shEcad cells
T cruzi inh: T. cruzi replication inhibition; T. cruzi beta-gal in NIH3T3, luminescence, 90 h; inhibition, % (no concentration beside the values); hit rate 1.4% among 300,000; AID 1885;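 active means mean inhibition across valid replicates above about 55%, limit read from the data; inconclusive means mean below that limit but half or more replicates reach it; inactive means mean below it, under half of replicates reach it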;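 further: signal also drops with host cell toxicity which is not excluded here; 0% = plate median of DMSO wells and 100% = zero luminescence signal; higher percent means less beta-gal luminescence so fewer parasites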
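assay system = mouse NIH/3T3 fibroblasts infected with β-gal-expressing T. cruzi Tulahuen C4 | input = 5,000 NIH/3T3 host cells per well | buffer or medium = DMEM plus 2% FBS | timing = 3 h host attachment, then at least 90 h co-culture | measured by = GalScreen luminescence, 60 min | evaluation = luminescence reflecting intracellular parasite burden, expressed as percent inhibition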
Beta cell apopt: beta cell apoptosis inhibition. INS-1E cytokine-induced death, ATP luminescence, 48 h; percent of positive-control rescue, neutral wells zero. protection from apoptosis, % (no concentration beside the values). hit rate 0.8% among 300,000. AID 435005;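 active means Every replicate reaches about 75%, or at least half do and their mean reaches it too, limit read from the data; inconclusive means At least half of replicates reach the limit but their mean does not; inactive means Under half of replicates reach the limit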;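 further: 0% = cytokine-treated negative control wells and 100% = positive control rescue; higher means more ATP so stronger rescue from cytokine killing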
SKKanGAS inh: SKKanGAS growth inhibition; S. pyogenes SKKanGAS, kanamycin growth, BacTiter-Glo, 6 h; inhibition, % at 7.5 µM; hit rate 1.3% among 300,000; AID 1662;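 active means mean replicate score, as percent of positive control median, at least 50; inconclusive means mean below 50 but one replicate at or above 50; inactive means mean and every replicate below 50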;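 further: strain carries kanamycin resistance gene driven by streptokinase promoter and grows in 40 µg/ml kanamycin; loss of luminescence reflects streptokinase promoter inhibition or plain growth inhibition; 0% = median of DMSO wells and 100% = positive control at its reference dose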
Lmaj promast 1uM: inhibitors of Leishmania major promastigote growth, repeat at 1 uM | shares compounds with L major viab | L. major promastigote growth, resazurin fluorescence, 48 h | inhibition, % at 1 µM | hit rate 13% among 1,100;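 active means inhibition above about 50% in both repeat tests, limit read from the data; inconclusive means one repeat under the set limit, the other over it; inactive means both repeats under the set limit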
An asterisk follows results filed as active; ? = inconclusive; . = no result shown. The list is not random: actives were taken first. Their share in the collection is about 9.4%.

SMILES	Mdm2 MdmX PPI	L major viab	CSC inhib	T cruzi inh	Beta cell apopt	SKKanGAS inh	Lmaj promast 1uM
Cc1cc(C)n(-c2nc3ccccc3c(=O)n2OCC(=O)OCc2ccccc2)n1	.	92.0*	.	-33.3	.	10.8	11.3
CN(C)CCCN(C(=O)C1COc2ccccc2O1)c1nc2ccc(F)cc2s1 (stereo not given)	-3.6	4.8	-4.4	46.1	-8.2	1.8	.
CC(=O)N1CCN(S(=O)(=O)c2ccc3c(c2)CC(=O)N3)CC1	-5.6	.	4.2	.	3.1	.	.
CN1CCN(/N=C/c2ccc(-c3ccccc3)cc2)CC1	-23.2	97.8*	-19.2	40.8	4.0	-2.4	-22.6
CN(C)CCCC(C)(O)C(Cc1ccccc1)c1ccccc1 (stereo not given)	-6.5	85.8*	-14.8	2.1	-10.0	0.1	-11.9
CCOc1ccccc1/C=N/NC(=O)c1nnn(-c2nonc2N)c1CN1CCCC1	6.4	.	-13.8	4.0	-7.3	-1.8	.
Cc1nc(SC(C)C(=O)c2c(N)n(C)c(=O)n(C)c2=O)c2c(C)c(C)sc2n1 (stereo not given)	26.9	.	-2.3	1.4	-2.0	-6.6	.
CCCCN1CC(=O)N2[C@H]3c4ccc(OC)cc4OC[C@@H]3[C@H](c3ccccc3)[C@]2(C)C1=O	-8.9	.	0.9	.	-2.2	.	.
CN1/C(=C\C=C(C#N)C#N)C(C)(C)c2ccccc21	5.1	-3.0	-7.5	20.1	4.4	-1.6	.
COCCCn1[nH]c2c3c(ccc2c1=O)C(=O)c1ccccc1C3=O	6.9	93.7*	-11.9	-17.1	54.8	21.0	6.5
CCOC(=O)C1CCN(Cc2cccc(OCc3ccccc3)c2)CC1	6.2	.	0.5	1.4	-3.5	2.9	.
O=S(=O)(c1ccc(S(=O)(=O)N2CCCN(Cc3ccccc3)C2)cc1)N1CCCCCC1	27.2	75.7*	-1.3	43.0	0.7	-0.9	20.2
N#Cc1ccc(Oc2ccc(-c3nc4ccccc4nc3-c3ccccc3)cc2)cc1C#N	-0.3	92.9*	-2.7	25.9	8.3	27.2	0.8
CCOc1ccc(NC(=O)Nc2cc(OCC(F)(F)F)cc(OCC(F)(F)F)c2)cc1	47.7	14.0	20.9	46.7	20.0	20.1	.
C=CCSC1=NN2CCS(=O)(=O)N=C2S1	17.9	100.1*	-2.2	-5.0	-5.9	-3.9	-8.4
CC(C)(C)c1ccc(/C=C(\C#N)C(=O)NCCN2CCOCC2)cc1	17.1	25.5	-0.3	3.6	-14.7	-1.2	.
O=C(Nc1ccccc1F)c1ccc(Cn2cc(Cl)cn2)cc1	-19.1	-8.7	11.0	-10.0	-4.0	-7.5	.
O=Cc1ccc(Oc2cc(-c3ccccc3)nc(-c3ccccc3)n2)cc1	18.7	57.5*	99.6*	24.6	9.0	13.8	-14.2
FC(F)(F)c1ccc(C2NCCc3sccc32)cc1 (stereo not given)	-4.8	93.4*	5.0	2.4	-0.2	0.0	21.4
Cc1ccc(S(=O)(=O)NNC(=O)C2CCN(Cc3ccccc3)CC2)cc1	-8.2	84.6*	16.2	-5.3	-1.7	1.4	4.3
CC(CNC(=O)Cn1cnc2c(NCc3ccccc3)ncnc21)c1ccccc1 (stereo not given)	21.3	.	.	.	.	.	.
CN(c1ccccc1)P(=O)(N(C)c1ccccc1)N(C)c1ccccc1	24.2	98.5*	27.0	66.1*	14.6	3.1	4.7
CC1CCCCC1NC(=O)C1CC=CCC1C(=O)O (stereo not given)	-31.9	54.6*	-5.1	-25.4	.	2.5	-16.0
Cc1cccc(COCC(CC(C)C)N2CCN(C(=O)c3ccc(C(C)(C)C)cc3)CCC2=O)c1 (stereo not given)	12.0	57.5*	9.0	7.0	3.0	10.7	-8.2
CCCCCCC1CC(CSC(=N)N)OC1=O (stereo not given)	-12.2	100.1*	3.8	-10.1	-19.0	-1.6	3.3
SMILES	Mdm2 MdmX PPI	L major viab	CSC inhib	T cruzi inh	Beta cell apopt	SKKanGAS inh	Lmaj promast 1uM
Cc1ccc(OC(C)c2nnc(N)s2)cc1Cl (stereo not given)	34.5	99.6*	4.0	.	-17.8	.	-7.3
CC(C)CN(C(=O)c1ccc(=O)n(C)n1)c1nc2ccccc2s1	-5.1	57.0*	.	-7.0	-5.9	9.5	-16.7
C#CCOCCOCCOCCNc1nc(N2CCN(C(=O)C([C@@H](C)CC)n3cc(C(N)Cc4ccc(O)cc4)nn3)CC2)nc(N2CCN(C(=O)[C@H](CCC(=O)O)n3cc(C(N)[C@H](C)CC)nn3)CC2)n1 (stereo not given in full)	-8.9	-0.9	-12.8	-6.6	-10.6	-5.7	.
O=c1cc(N2CCCCC2)nc2n1CCCS2	9.6	71.3*	.	-8.4	1.1	-0.2	-3.2
CC(=O)c1ccccc1NS(=O)(=O)c1c(C)nn(-c2ccccc2)c1C	31.0	95.6*	-8.2	0.2	4.9	-2.3	42.5
CCOC(=O)c1c(NC(=S)NCC2CCCO2)sc(C)c1C (stereo not given)	4.0	-5.8	-10.5	1.5	.	-2.7	.
CC(C)CCN(C)C1CCN(S(=O)(=O)c2cccc(C(F)(F)F)c2)CC1	8.8	93.4*	.	26.7	-1.0	-0.2	80.1*
CCn1cc([N+](=O)[O-])c(C(=O)N2N=C(c3ccc(OC)cc3OC)CC2c2ccccc2O)n1 (stereo not given)	14.6	60.0*	0.4	3.2	.	-2.8	1.0
O=C(Nc1ccc(CN2CCOCC2)cc1)c1cccs1	-38.5	96.1*	.	1.4	-2.1	1.1	-10.6
CC(C)(C)c1ccc(NC(=O)COC(=O)C2CCCC2)cc1	-5.0	.	.	.	-0.7	.	.
O=C1c2cc([N+](=O)[O-])cc3cc([N+](=O)[O-])cc(c23)C(=O)N1c1ccccn1	.	90.3*	32.3	42.4	-24.2	20.2	27.8
Cc1nnc(C)c2c(C)n(C(c3ccccc3)c3ccccc3)c(C)c12	-9.8	100.1*	13.5	59.1*	-4.0	0.3	-11.5
CCCCNCCCOc1cccc(Cl)c1	16.2	93.7*	-13.9	14.2	4.4	4.8	6.2
Cc1sc2c(c1C)c(=O)nc1n2Cc2ccccc2-1	.	81.6*	.	3.9	.	-1.0	0.8
O=S(=O)(c1cccc(-c2csc(-c3ccccc3)n2)c1)N1CCOCC1	18.1	16.0	9.9	29.5	3.6	-20.7	.
CCn1c(SCC(=O)NC2CCCC2)nnc1C(C)C	-33.2	.	14.3	-6.3	-1.4	-12.1	.
COc1ccc(C2/C=C\CN(CC(C)C)CC(=O)N2Cc2cccc(F)c2)cc1 (stereo not given)	-15.4	.	.	.	.	.	.
Cc1ccc(/C=C(\C#N)c2nn(-c3ccccc3)c(N)c2C#N)cc1	-26.8	64.5*	39.5	20.3	-5.7	26.6	-5.5
O=C1C(Cl)=C(N2CCCCC2)C(=O)C(Cl)=C1c1cnc(N2CCCCC2)s1	31.3	58.5*	.	3.4	.	41.6	1.6
Cc1ccn2cc(C34CC5CC(CC(C5)C3)C4)nc2c1	2.1	60.4*	33.5	17.3	.	-15.3	20.8
S=c1[nH]c(-c2ccccc2)cs1	14.6	77.3*	2.0	-0.5	-5.7	-5.5	-9.3
O=C(CCSc1ccccc1)Nc1nnc(-c2cccs2)o1	-6.9	-7.8	5.6	3.8	.	11.9	.
